# Data published in ChEMBL document CHEMBL1137343, “4-arylazo-3,5-diamino-1H-pyrazole CDK inhibitors: SAR study, crystal structure in complex with CDK2, selectivity, and cellular effects” (J Med Chem, 2006).
# How the values were obtained:
# G-361 [1] = assay: Viability of G361 cells at 100 uM; assay type: functional, Homo sapiens
# Outline: (§1)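 Cells grown in DMEM with 10% FCS and 4 mM glutamine at 37 °C, plated in 96-well format, preincubated 12 h, then exposed 72 h. Live cells measured by Calcein AM (1 h) fluorescence at 485/538 nm; % viable cells given at 100 µM compound.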
# HOS [2] = assay: Viability of HOS cells at 100 uM; assay type: functional, Homo sapiens; outline: as §1
# K562 [3] = assay: Viability of K562 cells at 100 uM; assay type: functional, Homo sapiens; outline: as §1
# HOS [4] = assay: Antiproliferative activity against HOS cell line; assay type: functional, cell-based; conditions: Homo sapiens
# Outline: (§2)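 Cells grown in DMEM with 10% FCS, glutamine and penicillin/streptomycin at 37 °C, seeded in 96-well plates and preincubated 12 h. Compounds were added in 6-fold dilutions (1-100 µM) for 72 h. IC50 taken from dose-response curves.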
# [5] = target: T1, Cyclin-dependent kinase 2/cyclin E (Homo sapiens, UniProt P24941); assay: Inhibition of CDK2/Cyclin E in presence of 15 uM ATP; assay type: protein-complex assay
# K562 [6] = assay: Antiproliferative activity against K562 cell line; assay type: functional, cell-based; conditions: Homo sapiens; outline: as §2
# MCF7 [7] = assay: Antiproliferative activity against MCF7 cell line; assay type: functional, cell-based; conditions: Homo sapiens; outline: as §2
# MCF7 [8] = assay: Viability of MCF7 cells at 100 uM; assay type: functional, Homo sapiens; outline: as §1
# G-361 [9] = assay: Antiproliferative activity against G361 cell line; assay type: functional, cell-based; conditions: Homo sapiens; outline: as §2
# HT-29 [10] = assay: Inhibition of CEA mRNA synthesis in HT29 cells measured as number of copies per 10^6 cells by RT PCR at 70 uM after 12 hrs; assay type: functional, Homo sapiens
# Outline: (§3)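 HT-29 cells were treated 3, 6 or 12 h; total RNA extracted with TRI reagent. 3 µg RNA reverse-transcribed with random primers and M-MLV RT at 42 °C for 60 min. CEA transcripts quantified by TaqMan real-time PCR: 50 cycles of 95 °C 15 s and 65 °C 15 s. Absolute copies came from amplicon standards of 30 to 10^6 copies, expressed per 10^6 cells. Samples run in duplicate PCR; values average of four determinations ± SD.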
# HT-29 [11] = assay: Cell cycle arrest in HT29 cells by accumulation at G2/M phase at 70 uM after 12 hrs; assay type: functional, Homo sapiens
# Outline: (§4)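 Subconfluent, asynchronous HT-29 cells were treated 3, 6 or 12 h, then pulsed with 10 µM BrdU for 30 min at 37 °C. Cells were fixed in ice-cold 70% ethanol, DNA denatured in 2 M HCl and neutralised with borate. Staining used FITC anti-BrdU, then propidium iodide (0.1 mg/mL) with RNase A. Analysis by flow cytometry with 488 nm laser.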
# HT-29 [12] = assay: Cell cycle arrest in HT29 cells by accumulation at S phase at 70 uM after 6 hrs; assay type: functional, Homo sapiens; outline: as §4
# HT-29 [13] = assay: Inhibition of CEA mRNA synthesis in HT29 cells measured as number of copies per 10^6 cells by RT PCR at 70 uM after 6 hrs; assay type: functional, Homo sapiens; outline: as §3
# HT-29 [14] = assay: Inhibition of EpCAM mRNA synthesis in HT29 cells measured as number of copies per 10^6 cells by RT PCR at 70 uM after 3 hrs; assay type: functional, Homo sapiens
# Outline: (§5)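 HT-29 cells (5 × 10⁶) treated for 3, 6 or 12 h; total RNA extracted with TRI reagent, 3 µg reverse transcribed with random primers and M-MLV RT (42 °C, 60 min). Absolute transcript copies quantified by TaqMan real-time PCR, 50 cycles, against diluted gene-specific amplicon standards (30–1 000 000 copies); duplicate PCR per sample; values are means of four determinations ± SD.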
# HT-29 [15] = assay: Cell cycle arrest in HT29 cells by accumulation at G0/G1 phase at 70 uM after 12 hrs; assay type: functional, Homo sapiens; outline: as §4
# HT-29 [16] = assay: Cell cycle arrest in HT29 cells by accumulation at G0/G1 phase at 70 uM after 3 hrs; assay type: functional, Homo sapiens; outline: as §4
# HT-29 [17] = assay: Cell cycle arrest in HT29 cells by accumulation at S phase at 70 uM after 12 hrs; assay type: functional, Homo sapiens; outline: as §4
# HT-29 [18] = assay: Inhibition of GAPDH mRNA synthesis in HT29 cells measured as number of copies per 10^6 cells by RT PCR at 70 uM after 3 hrs; assay type: functional, Homo sapiens; outline: as §5
# HT-29 [19] = assay: Inhibition of GAPDH mRNA synthesis in HT29 cells measured as number of copies per 10^6 cells by RT PCR at 70 uM after 12 hrs; assay type: functional, Homo sapiens; outline: as §5
# HT-29 [20] = assay: Inhibition of CEA mRNA synthesis in HT29 cells measured as number of copies per 10^6 cells by RT PCR at 70 uM after 3 hrs; assay type: functional, Homo sapiens; outline: as §3
# HT-29 [21] = assay: Cell cycle arrest in HT29 cells by accumulation at G2/M phase at 70 uM after 6 hrs; assay type: functional, Homo sapiens; outline: as §4
# HT-29 [22] = assay: Inhibition of GAPDH mRNA synthesis in HT29 cells measured as number of copies per 10^6 cells by RT PCR at 70 uM after 6 hrs; assay type: functional, Homo sapiens; outline: as §5
# HT-29 [23] = assay: Cell cycle arrest in HT29 cells by accumulation at G0/G1 phase at 70 uM after 6 hrs; assay type: functional, Homo sapiens; outline: as §4
# HT-29 [24] = assay: Inhibition of EpCAM mRNA synthesis in HT29 cells measured as number of copies per 10^6 cells by RT PCR at 70 uM after 12 hrs; assay type: functional, Homo sapiens; outline: as §5
# HT-29 [25] = assay: Cell cycle arrest in HT29 cells by accumulation at S phase at 70 uM after 3 hrs; assay type: functional, Homo sapiens; outline: as §4
# HT-29 [26] = assay: Cell cycle arrest in HT29 cells by accumulation at G2/M phase at 70 uM after 3 hrs; assay type: functional, Homo sapiens; outline: as §4
# HT-29 [27] = assay: Inhibition of EpCAM mRNA synthesis in HT29 cells measured as number of copies per 10^6 cells by RT PCR at 70 uM after 6 hrs; assay type: functional, Homo sapiens; outline: as §5
# [28] = target: T1, Cyclin-dependent kinase 2/cyclin E; assay: Inhibition of CDK2/Cyclin E in presence of 100 uM ATP; assay type: protein-complex assay
# [29] = target: Cyclin-dependent kinase 4/cyclin D1 (Homo sapiens, UniProt P11802); assay: Inhibition of CDK4/Cyclin D1 in presence of 100 uM ATP; assay type: protein-complex assay
# [30] = target: Cyclin-dependent kinase 7/ cyclin H (Homo sapiens, UniProt P50613); assay: Inhibition of CDK7/Cyclin H in presence of 100 uM ATP; assay type: protein-complex assay
# CDK9/cyclin T1 = CDK9/cyclin T1 (Homo sapiens, UniProt P50750); assay: Inhibition of CDK9/Cyclin T1 in presence of 100 uM ATP; assay type: protein-complex assay
# [31] = target: Cyclin-dependent kinase 1/cyclin B (Homo sapiens, UniProt P06493); assay: Inhibition of CDK1/Cyclin B in presence of 100 uM ATP; assay type: protein-complex assay
# [32] = target: Cyclin-dependent kinase 2/cyclin A (Homo sapiens, UniProt P24941); assay: Inhibition of CDK2/Cyclin A in presence of 100 uM ATP; assay type: protein-complex assay
# Sequence of CDK9/cyclin T1 (O60563 whole entry): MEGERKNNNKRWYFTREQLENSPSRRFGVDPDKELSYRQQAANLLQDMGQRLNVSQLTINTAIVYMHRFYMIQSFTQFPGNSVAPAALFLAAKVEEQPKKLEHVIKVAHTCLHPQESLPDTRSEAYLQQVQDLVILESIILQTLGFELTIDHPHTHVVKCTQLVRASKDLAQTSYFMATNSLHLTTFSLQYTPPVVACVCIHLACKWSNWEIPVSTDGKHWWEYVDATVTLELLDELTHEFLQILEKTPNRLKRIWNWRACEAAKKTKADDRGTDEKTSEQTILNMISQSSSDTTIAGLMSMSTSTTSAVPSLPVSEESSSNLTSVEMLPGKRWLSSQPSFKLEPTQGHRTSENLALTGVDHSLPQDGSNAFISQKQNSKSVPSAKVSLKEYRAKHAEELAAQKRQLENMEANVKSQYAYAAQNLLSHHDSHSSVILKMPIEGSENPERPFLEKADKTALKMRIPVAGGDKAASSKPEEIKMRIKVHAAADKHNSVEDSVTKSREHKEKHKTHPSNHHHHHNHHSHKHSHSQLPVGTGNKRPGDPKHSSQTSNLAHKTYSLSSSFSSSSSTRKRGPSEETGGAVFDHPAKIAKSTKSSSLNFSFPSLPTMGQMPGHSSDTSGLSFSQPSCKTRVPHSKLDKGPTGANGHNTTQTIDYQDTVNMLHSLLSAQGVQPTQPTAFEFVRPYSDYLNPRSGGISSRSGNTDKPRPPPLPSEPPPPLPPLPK
# Sequence of CDK9/cyclin T1 (P50750 whole entry): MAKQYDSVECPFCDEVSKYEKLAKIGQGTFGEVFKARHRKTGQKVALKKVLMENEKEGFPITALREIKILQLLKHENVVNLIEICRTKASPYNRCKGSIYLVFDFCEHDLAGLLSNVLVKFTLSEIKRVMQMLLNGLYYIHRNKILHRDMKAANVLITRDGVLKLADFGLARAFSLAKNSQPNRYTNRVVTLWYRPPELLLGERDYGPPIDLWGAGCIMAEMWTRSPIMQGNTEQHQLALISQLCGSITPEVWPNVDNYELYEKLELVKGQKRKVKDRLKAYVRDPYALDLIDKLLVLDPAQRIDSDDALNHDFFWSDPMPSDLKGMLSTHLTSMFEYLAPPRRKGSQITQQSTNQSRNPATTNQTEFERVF
# Sequence of Cyclin-dependent kinase 7/ cyclin H (P51946 whole entry): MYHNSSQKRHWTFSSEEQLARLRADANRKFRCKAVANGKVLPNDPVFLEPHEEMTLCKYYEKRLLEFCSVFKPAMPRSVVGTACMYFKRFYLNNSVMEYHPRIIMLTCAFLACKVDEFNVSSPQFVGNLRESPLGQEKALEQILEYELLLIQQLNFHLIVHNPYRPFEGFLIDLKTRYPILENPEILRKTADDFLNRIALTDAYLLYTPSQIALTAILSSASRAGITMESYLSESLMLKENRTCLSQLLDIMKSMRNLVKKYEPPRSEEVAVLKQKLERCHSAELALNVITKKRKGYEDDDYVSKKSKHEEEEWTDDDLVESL
# Sequence of Cyclin-dependent kinase 7/ cyclin H (P50613 whole entry): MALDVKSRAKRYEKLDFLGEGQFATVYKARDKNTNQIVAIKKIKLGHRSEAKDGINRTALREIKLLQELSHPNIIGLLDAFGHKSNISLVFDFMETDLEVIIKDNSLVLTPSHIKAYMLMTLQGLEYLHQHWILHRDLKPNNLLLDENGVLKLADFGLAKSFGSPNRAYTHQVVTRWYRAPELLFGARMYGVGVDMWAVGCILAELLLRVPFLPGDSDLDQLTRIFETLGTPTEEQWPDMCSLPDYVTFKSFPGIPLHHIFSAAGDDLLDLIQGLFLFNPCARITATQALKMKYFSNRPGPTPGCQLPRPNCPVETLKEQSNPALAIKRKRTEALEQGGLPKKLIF
# Sequence of Cyclin-dependent kinase 4/cyclin D1 (P11802 whole entry): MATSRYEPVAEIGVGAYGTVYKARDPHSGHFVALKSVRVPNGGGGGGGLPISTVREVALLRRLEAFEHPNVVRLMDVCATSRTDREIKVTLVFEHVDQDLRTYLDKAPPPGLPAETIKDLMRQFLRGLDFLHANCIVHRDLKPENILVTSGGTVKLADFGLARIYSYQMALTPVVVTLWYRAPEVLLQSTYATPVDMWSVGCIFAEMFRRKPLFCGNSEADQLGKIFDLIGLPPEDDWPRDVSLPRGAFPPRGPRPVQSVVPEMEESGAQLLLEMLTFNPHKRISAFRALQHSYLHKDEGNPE
# Sequence of Cyclin-dependent kinase 4/cyclin D1 (P24385 whole entry, further chain): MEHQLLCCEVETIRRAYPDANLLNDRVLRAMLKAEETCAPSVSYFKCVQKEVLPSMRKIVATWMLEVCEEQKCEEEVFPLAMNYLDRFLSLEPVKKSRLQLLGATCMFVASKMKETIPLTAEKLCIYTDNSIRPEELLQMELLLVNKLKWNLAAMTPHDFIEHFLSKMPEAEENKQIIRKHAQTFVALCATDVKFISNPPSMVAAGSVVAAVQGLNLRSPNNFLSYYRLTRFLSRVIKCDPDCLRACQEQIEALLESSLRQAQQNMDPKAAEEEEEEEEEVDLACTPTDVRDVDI
SMILES,Activity (G-361 [1]) [%],Activity (HOS [2]) [%],Activity (K562 [3]) [%],IC50 (HOS [4]) [µM],IC50 [5] [µM],IC50 (K562 [6]) [µM],IC50 (MCF7 [7]) [µM],Activity (MCF7 [8]) [%],IC50 (G-361 [9]) [µM],other results
Nc1n[nH]c(N)c1/N=N/c1cccc2ccccc12,55,79,7.7,> 100,10,50,> 100,56,> 100,
Nc1n[nH]c(N)c1/N=N/c1ccccc1C(=O)O,96,91,89,> 100,92,> 100,> 100,97,> 100,
Nc1n[nH]c(N)c1/N=N/c1cccc(C(=O)O)c1,93,94,84,> 100,28,> 100,> 100,102,> 100,
Nc1n[nH]c(N)c1/N=N/c1cccc2c1CCCC2,27,32,26,92,15,55,81,39,77,
Nc1n[nH]c(N)c1/N=N/c1ccccc1O,74,84,72,> 100,2.5,> 100,> 100,72,> 100,
CC[C@H](CO)Nc1nc(NCc2ccccc2)c2ncn(C(C)C)c2n1 [SELICICLIB],,,,,,,,,,Activity (HT-29 [10]): 24350; Activity (HT-29 [11]): 34.5%; Activity (HT-29 [12]): 0.1%; Activity (HT-29 [13]): 19150; Activity (HT-29 [14]): 8258813; Activity (HT-29 [15]): 64.5%; Activity (HT-29 [16]): 48%; Activity (HT-29 [17]): 1.1%; Activity (HT-29 [18]): 3945095; Activity (HT-29 [19]): 3926015; Activity (HT-29 [20]): 30568; Activity (HT-29 [21]): 55.9%; Activity (HT-29 [22]): 3146605; Activity (HT-29 [23]): 44%; Activity (HT-29 [24]): 6863365; Activity (HT-29 [25]): 1.1%; Activity (HT-29 [26]): 50.9%; Activity (HT-29 [27]): 6151085
Nc1n[nH]c(N)c1/N=N/c1ccccc1,75,83,90,> 100,22,> 100,> 100,74,> 100,IC50 [28]: 100 µM; IC50 [29]: > 100 µM; IC50 [30]: > 100 µM; IC50 (CDK9/cyclin T1): 15 µM; IC50 [31]: > 100 µM; IC50 [32]: > 100 µM
